Test results reported in ChEMBL document CHEMBL1773057, “Design, synthesis and in vitro antimicrobial evaluation of novel Imidazo[1,2-a]pyridine and imidazo[2,1-b][1,3]benzothiazole motifs” (2011).
≈ marks a conversion by molar mass, not a printed value.

Tests used:
Assay type in all cases: functional
Enterococcus faecalis = assay: Antimicrobial activity against Enterococcus faecalis after 24 hrs by broth microdilution method
Method in brief: (§1)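 Broth microdilution. Bacteria were grown on Mueller-Hinton agar and diluted in Mueller-Hinton broth. Compounds were made as 1000 µg/mL stocks in 50% DMSO/H₂O and added to wells as two-fold dilutions starting at 500 µg/mL, then inoculated. Sealed plates were incubated at 37 °C for 24 h in a humid chamber. MIC was the lowest concentration with no visible turbidity.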

Staphylococcus aureus = assay: Antimicrobial activity against Staphylococcus aureus after 24 hrs by broth microdilution method; method in brief: as §1
Pseudomonas aeruginosa = assay: Antimicrobial activity against Pseudomonas aeruginosa after 24 hrs by broth microdilution method; method in brief: as §1
Escherichia coli = assay: Antimicrobial activity against Escherichia coli after 24 hrs by broth microdilution method; method in brief: as §1
Candida albicans = assay: Antimicrobial activity against Candida albicans after 48 hrs by broth microdilution method
Method in brief: (§2)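 Fungi were grown on Sabouraud dextrose agar. Inocula were prepared in Sabouraud liquid medium at 37 °C for 12 h, then diluted in RPMI-1640 with L-glutamine, MOPS-buffered at pH 7. Compounds were made as 1000 µg/mL stocks in 50% DMSO/H₂O and tested as two-fold dilutions from 500 µg/mL. Sealed plates were incubated at 37 °C for 48 h in a humid chamber. MIC was the lowest concentration without visible turbidity.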

Priestia megaterium = assay: Antimicrobial activity against Bacillus megaterium after 24 hrs by broth microdilution method; method in brief: as §1
Candida parapsilosis = assay: Antimicrobial activity against Candida parapsilosis after 48 hrs by broth microdilution method; conditions: Lodderomyces parapsilosis; method in brief: as §2
Klebsiella aerogenes = assay: Antimicrobial activity against Enterobacter aerogenes after 24 hrs by broth microdilution method; method in brief: as §1
Nannizzia gypsea = assay: Antimicrobial activity against Microsporum gypseum after 48 hrs by broth microdilution method; method in brief: as §2
Aspergillus flavus = assay: Antimicrobial activity against Aspergillus flavus after 48 hrs by broth microdilution method; method in brief: as §2

SMILES	MIC (Enterococcus faecalis)	MIC (Staphylococcus aureus)	MIC (Pseudomonas aeruginosa)	MIC (Escherichia coli)	MIC (Candida albicans)	MIC (Priestia megaterium)	MIC (Candida parapsilosis)	MIC (Klebsiella aerogenes)	MIC (Nannizzia gypsea)	MIC (Aspergillus flavus)
Fc1ccc(Nc2c(-c3cnc4ccc(Br)cc4c3)nc3ccc(-c4nnc(-c5ccc(F)cc5)o4)cn23)cc1	1.38 µg/mL (≈ 2.32 µM)	0.46 µg/mL (≈ 0.773 µM)	0.75 µg/mL (≈ 1.26 µM)	0.75 µg/mL (≈ 1.26 µM)	1.22 µg/mL (≈ 2.05 µM)	2.21 µg/mL (≈ 3.71 µM)	1.35 µg/mL (≈ 2.27 µM)	0.41 µg/mL (≈ 0.689 µM)	1.14 µg/mL (≈ 1.91 µM)	1.32 µg/mL (≈ 2.22 µM)
O=[N+]([O-])c1ccc(-c2nnc(-c3ccc4nc(-c5cnc6ccc(Br)cc6c5)c(Nc5ccc(F)cc5)n4c3)o2)cc1	2.13 µg/mL (≈ 3.42 µM)	1.45 µg/mL (≈ 2.33 µM)	1.58 µg/mL (≈ 2.54 µM)	1.72 µg/mL (≈ 2.76 µM)	6.4 µg/mL (≈ 10.3 µM)	3.11 µg/mL (≈ 5 µM)	5.34 µg/mL (≈ 8.58 µM)	1.27 µg/mL (≈ 2.04 µM)	8.27 µg/mL (≈ 13.3 µM)	7.15 µg/mL (≈ 11.5 µM)
Fc1ccc(Nc2c(-c3cnc4ccc(Br)cc4c3)nc3sc4cc(F)ccc4n23)cc1	0.51 µg/mL (≈ 1.01 µM)	0.43 µg/mL (≈ 0.848 µM)	0.34 µg/mL (≈ 0.67 µM)	0.35 µg/mL (≈ 0.69 µM)	1.21 µg/mL (≈ 2.38 µM)	1.12 µg/mL (≈ 2.21 µM)	1.13 µg/mL (≈ 2.23 µM)	0.51 µg/mL (≈ 1.01 µM)	1.24 µg/mL (≈ 2.44 µM)	1.3 µg/mL (≈ 2.56 µM)
Fc1ccc(Nc2c(-c3cnc4ccc(F)cc4c3)nc3sc4cc(F)ccc4n23)cc1	0.21 µg/mL (≈ 0.47 µM)	0.26 µg/mL (≈ 0.582 µM)	0.15 µg/mL (≈ 0.336 µM)	0.23 µg/mL (≈ 0.515 µM)	1.12 µg/mL (≈ 2.51 µM)	0.83 µg/mL (≈ 1.86 µM)	1.14 µg/mL (≈ 2.55 µM)	0.34 µg/mL (≈ 0.762 µM)	1.2 µg/mL (≈ 2.69 µM)	1.23 µg/mL (≈ 2.76 µM)
COc1ccc2ncc(-c3nc4sc5cc(F)ccc5n4c3Nc3ccc(F)cc3)cc2c1	11.2 µg/mL (≈ 24.4 µM)	12.4 µg/mL (≈ 27.1 µM)	11.9 µg/mL (≈ 25.9 µM)	10.4 µg/mL (≈ 22.7 µM)	11.2 µg/mL (≈ 24.4 µM)	19.1 µg/mL (≈ 41.8 µM)	13.6 µg/mL (≈ 29.6 µM)	13.4 µg/mL (≈ 29.3 µM)	17.5 µg/mL (≈ 38.2 µM)	15.3 µg/mL (≈ 33.4 µM)
Cc1ccc2ncc(-c3nc4sc5cc(F)ccc5n4c3Nc3ccc(F)cc3)cc2c1	9.45 µg/mL (≈ 21.4 µM)	8.63 µg/mL (≈ 19.5 µM)	9.66 µg/mL (≈ 21.8 µM)	10.4 µg/mL (≈ 23.5 µM)	12.2 µg/mL (≈ 27.5 µM)	18.6 µg/mL (≈ 42.1 µM)	14.4 µg/mL (≈ 32.6 µM)	9.57 µg/mL (≈ 21.6 µM)	18.4 µg/mL (≈ 41.6 µM)	13.4 µg/mL (≈ 30.2 µM)
Fc1ccc(Nc2c(-c3c[nH]c4ccc(Br)cc34)nc3sc4cc(F)ccc4n23)cc1	0.87 µg/mL (≈ 1.76 µM)	0.18 µg/mL (≈ 0.363 µM)	0.53 µg/mL (≈ 1.07 µM)	0.44 µg/mL (≈ 0.888 µM)	2.23 µg/mL (≈ 4.5 µM)	1.69 µg/mL (≈ 3.41 µM)	2.32 µg/mL (≈ 4.68 µM)	0.32 µg/mL (≈ 0.646 µM)	3.15 µg/mL (≈ 6.36 µM)	2.13 µg/mL (≈ 4.3 µM)
Fc1ccc(Nc2c(-c3c[nH]c4ccc(F)cc34)nc3sc4cc(F)ccc4n23)cc1	0.41 µg/mL (≈ 0.944 µM)	0.18 µg/mL (≈ 0.414 µM)	0.11 µg/mL (≈ 0.253 µM)	0.14 µg/mL (≈ 0.322 µM)	1.15 µg/mL (≈ 2.65 µM)	1.52 µg/mL (≈ 3.5 µM)	1.24 µg/mL (≈ 2.85 µM)	0.23 µg/mL (≈ 0.529 µM)	1.23 µg/mL (≈ 2.83 µM)	1.15 µg/mL (≈ 2.65 µM)
Cc1ccc2[nH]cc(-c3nc4sc5cc(F)ccc5n4c3Nc3ccc(F)cc3)c2c1	9.17 µg/mL (≈ 21.3 µM)	10.1 µg/mL (≈ 23.5 µM)	16.2 µg/mL (≈ 37.6 µM)	14.5 µg/mL (≈ 33.7 µM)	14.6 µg/mL (≈ 34 µM)	22.1 µg/mL (≈ 51.5 µM)	16.5 µg/mL (≈ 38.3 µM)	14.6 µg/mL (≈ 34 µM)	10.5 µg/mL (≈ 24.5 µM)	14.6 µg/mL (≈ 33.8 µM)
COc1ccc2c(c1)sc1nc(-c3c[nH]c4ccc(Br)cc34)c(Nc3ccc(F)cc3)n12	10.6 µg/mL (≈ 20.8 µM)	7.33 µg/mL (≈ 14.4 µM)	9.69 µg/mL (≈ 19.1 µM)	8.12 µg/mL (≈ 16 µM)	4.12 µg/mL (≈ 8.12 µM)	13.2 µg/mL (≈ 26.1 µM)	5.63 µg/mL (≈ 11.1 µM)	8.13 µg/mL (≈ 16 µM)	4.14 µg/mL (≈ 8.16 µM)	3.21 µg/mL (≈ 6.33 µM)
COc1ccc2[nH]cc(-c3nc4sc5cc(F)ccc5n4c3Nc3ccc(F)cc3)c2c1	19.5 µg/mL (≈ 43.8 µM)	17.4 µg/mL (≈ 38.9 µM)	18.5 µg/mL (≈ 41.5 µM)	19.7 µg/mL (≈ 44.1 µM)	17.5 µg/mL (≈ 39.2 µM)	23.4 µg/mL (≈ 52.5 µM)	16.6 µg/mL (≈ 37.2 µM)	17.8 µg/mL (≈ 40 µM)	19.6 µg/mL (≈ 44 µM)	15.5 µg/mL (≈ 34.8 µM)
CC1(C)S[C@@H]2[C@H](NC(=O)[C@H](N)c3ccc(O)cc3)C(=O)N2[C@H]1C(=O)O [AMOXICILLIN]	1.62 µg/mL (≈ 4.43 µM)	12.9 µg/mL (≈ 35.4 µM)	14.7 µg/mL (≈ 40.1 µM)	15.3 µg/mL (≈ 41.9 µM)	–	2.28 µg/mL (≈ 6.24 µM)	–	3.45 µg/mL (≈ 9.44 µM)	–	–
C=CC1=C(C(=O)O)N2C(=O)[C@@H](NC(=O)/C(=N\OCC(=O)O)c3csc(N)n3)[C@H]2SC1 [CEFIXIME]	28.6 µg/mL (≈ 63 µM)	34.6 µg/mL (≈ 76.4 µM)	16.4 µg/mL (≈ 36.2 µM)	2.12 µg/mL (≈ 4.68 µM)	–	126 µg/mL (≈ 279 µM)	–	27.1 µg/mL (≈ 59.8 µM)	–	–
OC(Cn1cncn1)(Cn1cncn1)c1ccc(F)cc1F [FLUCONAZOLE]	–	–	–	–	2.11 µg/mL (≈ 6.89 µM)	–	4.35 µg/mL (≈ 14.2 µM)	–	6.57 µg/mL (≈ 21.5 µM)	9.22 µg/mL (≈ 30.1 µM)
